An excerpt weighted towards active compounds, which were near 3.1% of everything screened.
Myeloid diff MLP: compounds promoting myeloid differentiation | AID 624256 | calls only at 10 µM | 360,000 compounds, 1% hits | ER-HoxA9 myeloid progenitors, lysozyme-GFP differentiation, flow cytometry;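 active means normalized GFP-positive differentiation at or above the plate's own cutoff, the solvent-only control mean plus 3 SD; inconclusive means no clear call, values can overlap the other calls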;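 further: cells exposed to compound for four days before flow analysis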
PP5 inh: blocks human protein phosphatase 5 activity; purified PP5c, OMFP substrate fluorescence; inhibition, % at 6.7 µM; AID 1987; 320,000 compounds, 0.18% hits; P53041;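 active means inhibition above the campaign's mean inhibition across all tested compounds plus 3 SD, cut at about 9.5% in these data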
NadD block: inhibitors of Staphylococcus aureus NadD; 360,000 compounds, 0.78% hits; purified NadD enzyme, colorimetric absorbance read-out; inhibition, % at 20 µM; AID 602399; in the data active means inhibition above about 26%
core dimer inh: blocks dimerization of HCV core protein. TR-FRET GST/Flag-core106 dimerization, 1536-well. inhibition, % at 5 µM. 300,000 compounds, 0.33% hits;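 active means inhibition above the mean of all tested compounds plus 3 SD, set per screening campaign, cut at about 45% in these data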
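Assay system: tagged HCV core106 pair (GST and Flag); medium: KF-containing HEPES buffer, pH 7.45, DTT, CHAPS, BSA; also added: Eu donor and XL665 acceptor anti-tag antibodies; dosing: 5 µM single dose; timing: compound-protein-antibody incubation 4 h at 22.5 °C; signal: TR-FRET 671 and 617 nm emission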
PP1 counter: PP1-alpha (human) inhibition in PP5 counter-screen; P62136; purified PP1alpha, OMFP fluorescence; inhibition, % at 6.7 µM; 320,000 compounds, 0.9% hits; AID 2235;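 active means inhibition above the mean inhibition of all tested compounds plus 3 SD, computed separately for each screening campaign, cut at about 15% in these data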
Target sequence (P62136 whole entry, looked up): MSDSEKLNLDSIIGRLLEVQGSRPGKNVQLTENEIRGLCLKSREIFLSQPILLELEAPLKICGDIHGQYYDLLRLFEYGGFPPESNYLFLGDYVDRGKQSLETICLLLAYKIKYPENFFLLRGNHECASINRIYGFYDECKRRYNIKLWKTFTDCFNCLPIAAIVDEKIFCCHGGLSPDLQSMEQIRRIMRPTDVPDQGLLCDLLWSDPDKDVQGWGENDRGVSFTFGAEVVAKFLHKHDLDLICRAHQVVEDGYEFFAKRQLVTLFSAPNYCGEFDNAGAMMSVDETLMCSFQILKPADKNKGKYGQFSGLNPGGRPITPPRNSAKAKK
Fh CTSL1 inh: cathepsin L1 inhibition, PFM18AAP counter-screen; AID 1906; 300,000 compounds, 0.49% hits; inhibition, % at 5.96 µM; recombinant F. hepatica cathepsin L1, Z-Leu-Arg-MCA fluorescence;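 active means inhibition above the mean of all tested compounds plus 3 SD, set per screening campaign, cut at about 17% in these data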
Myeloid diff: promotes myeloid progenitor differentiation. AID 651706. calls only. ER-HoxA9 myeloid progenitors, GFP/Mac1 double-positive flow. shares compounds with Myeloid diff MLP. 2,300 compounds, 2% hits;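 active means share of green or green-and-red cells above 9 and 9% in run 1 or 4 and 3% in run 2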
GFP autofluor: flagged as fluorescent in myeloid differentiation counter-screen; shares compounds with Myeloid diff MLP; ER-HoxA9 myeloid progenitors, no estrogen, GFP autofluorescence flow cytometry; vehicle wells 0%, positive control 100%; fluorescence response, % (no concentration beside the values); 2,300 compounds, 7.4% hits; AID 651707;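 active means over 5% cells positive for green fluorescent reporter, or over 2% positive for both it and APC stain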
Calls only.

How did CCOc1ccc2[nH]cc(S(=O)(=O)c3ccc(F)cc3)c(=O)c2c1 do in these assays?
Myeloid diff MLP: inactive; PP5 inh: inactive; NadD block: inactive; core dimer inh: inactive; PP1 counter: inactive; Fh CTSL1 inh: inactive

Results for CCOC(=O)C1CCN(C(=O)C(C)Sc2nnc3ccccn23)CC1 (stereo not drawn) ?
Myeloid diff MLP: inactive; NadD block: inactive

How did COc1ccc(NC(=O)CN2CCC(C(=O)c3ccc(F)cc3)CC2)c(OC)c1 do in these assays?
Myeloid diff MLP: inactive; PP5 inh: inactive; NadD block: inactive; core dimer inh: inactive; PP1 counter: inactive; Fh CTSL1 inh: inactive

Results for Cn1c(=O)c2c(ncn2CC(=O)OCC(=O)NCc2ccc(F)cc2)n(C)c1=O ?
Myeloid diff MLP: inactive; NadD block: inactive

What do the screens show for `C[C@@H]1CCCCO[C@H](CN(C)S(=O)(=O)c2cccs2)[C@@H](C)CN([C@H](C)CO)C(=O)c2cc(NC(=O)C3CCCCC3)ccc2O1`?
Myeloid diff MLP: inactive; NadD block: inactive

What do the screens show for `Cc1cccc(C(=O)NC2CCN(C(=O)N3CCOCC3)CC2)c1`?
Myeloid diff MLP: active; PP5 inh: inactive; NadD block: inactive; core dimer inh: inactive; PP1 counter: inactive; Fh CTSL1 inh: inactive; Myeloid diff: inactive; GFP autofluor: inactive

What do the screens show for `N#CC1=C2SCN(c3ccccc3)CN2C(=O)CC1c1ccccc1Cl` (stereo not drawn)?
Myeloid diff MLP: inactive; PP5 inh: inactive; NadD block: inactive; core dimer inh: inactive; PP1 counter: inactive; Fh CTSL1 inh: inactive

How did CCOc1ccc(C(=O)Nc2cccc(-c3nc4cccnc4o3)c2)cc1Cl do in these assays?
Myeloid diff MLP: active; PP5 inh: inactive; NadD block: inactive; core dimer inh: inactive; PP1 counter: inactive; Fh CTSL1 inh: inactive; Myeloid diff: inactive; GFP autofluor: inactive

How did COC(=O)c1sc(S(=O)(=O)N2CCN(c3ccccc3F)CC2)c(C(=O)OC)c1C do in these assays?
Myeloid diff MLP: inactive; NadD block: inactive

Results for COc1ccc(C2SCCN2S(=O)(=O)c2ccc(NC(C)=O)cc2)cc1 (stereo not drawn) ?
Myeloid diff MLP: active; PP5 inh: inactive; NadD block: inactive; core dimer inh: inactive; PP1 counter: inactive; Fh CTSL1 inh: inactive; Myeloid diff: inactive; GFP autofluor: inactive

Results for c1ccc(Cn2ncc3c(NCc4ccco4)ncnc32)cc1 ?
Myeloid diff MLP: inactive; PP5 inh: inactive; NadD block: inactive; core dimer inh: inactive; PP1 counter: inactive; Fh CTSL1 inh: inactive; Myeloid diff: inactive; GFP autofluor: inactive

What do the screens show for `CC(C)(C)OC(=O)N(CCc1ccccc1)Cc1ccccc1OCc1cccc(NC(=O)C2CC2)c1`?
Myeloid diff MLP: active; NadD block: inactive; Myeloid diff: inactive; GFP autofluor: inactive

What do the screens show for `O=S(=O)(c1ccc2ccccc2c1)N1CCN(c2ccc(O)cc2)CC1`?
Myeloid diff MLP: active; NadD block: inactive; Myeloid diff: inactive; GFP autofluor: inactive

Results for Cc1c(C)c2c(OCC(=O)N[C@@H](Cc3ccccc3)C(=O)O)cc3c(c2oc1=O)CCC(C)(C)O3 ?
Myeloid diff MLP: inactive; PP5 inh: inactive; NadD block: inactive; core dimer inh: inactive; PP1 counter: inactive; Fh CTSL1 inh: inactive; Myeloid diff: inactive; GFP autofluor: inactive

Results for CC(=O)Nc1ccc(C2=CC(=O)C[C@H](c3ccc(Cl)cc3)C2)cc1 ?
Myeloid diff MLP: inactive; PP5 inh: inactive; NadD block: inactive; PP1 counter: inactive; Myeloid diff: active; GFP autofluor: inactive

Results for COc1ccccc1CNC(=O)c1ccc(S(=O)(=O)N(C)C)cc1 ?
Myeloid diff MLP: inactive; PP5 inh: inactive; NadD block: inactive; core dimer inh: inactive; PP1 counter: inactive; Fh CTSL1 inh: inactive; Myeloid diff: inactive; GFP autofluor: inactive

How did O=C(CSc1c2c(nc3ccccc13)CCCC2)NCc1ccco1 do in these assays?
Myeloid diff MLP: inactive; PP5 inh: inactive; NadD block: inactive; core dimer inh: inactive; PP1 counter: inactive; Fh CTSL1 inh: inactive

How did N#C/C(=C/c1ccc(-c2ccc(S(N)(=O)=O)cc2)o1)C(=O)Nc1ccccc1 do in these assays?
Myeloid diff MLP: inactive; PP5 inh: inactive; NadD block: inactive; core dimer inh: inactive; PP1 counter: inactive; Fh CTSL1 inh: inactive

How did CCc1nc(SCC(=O)c2c[nH]c3ccccc23)n[nH]1 do in these assays?
Myeloid diff MLP: inactive; PP5 inh: inactive; NadD block: inactive; core dimer inh: inactive; PP1 counter: inactive; Fh CTSL1 inh: inactive; Myeloid diff: inactive; GFP autofluor: inactive

What do the screens show for `COc1ccc(NC(=O)CCS(=O)(=O)c2ccc(OC)cc2)cc1`?
Myeloid diff MLP: inactive; PP5 inh: inactive; NadD block: inactive; core dimer inh: inactive; PP1 counter: inactive; Fh CTSL1 inh: inactive

How did CCC(=O)Nc1cc(ON=C(C)C)cc([N+](=O)[O-])c1 do in these assays?
Myeloid diff MLP: inactive; PP5 inh: inactive; NadD block: inactive; core dimer inh: inactive; PP1 counter: inactive; Fh CTSL1 inh: inactive

What do the screens show for `CCOc1ccc(C(=O)Nc2cccc(C(=O)O)c2)cc1Cl`?
Myeloid diff MLP: inactive; PP5 inh: inactive; NadD block: inactive; core dimer inh: inactive; PP1 counter: inactive; Fh CTSL1 inh: inactive

How did COc1ccc(-c2c(C)nn3c(N4CCCCCC4)cc(C)nc23)cc1OC do in these assays?
Myeloid diff MLP: inactive; PP5 inh: inactive; NadD block: inactive; core dimer inh: inactive; PP1 counter: inactive; Fh CTSL1 inh: inactive

How did CCCCN(C(=O)c1ccco1)C1CCS(=O)(=O)C1 (stereo not drawn) do in these assays?
Myeloid diff MLP: inactive; PP5 inh: inactive; NadD block: inactive; core dimer inh: inactive; PP1 counter: inactive; Fh CTSL1 inh: inactive

What do the screens show for `CCOC(=O)C1(CCOc2ccccc2)CCN(Cc2cccc(OC)c2)CC1`?
Myeloid diff MLP: active; PP5 inh: inactive; NadD block: inactive; core dimer inh: inactive; PP1 counter: inactive; Fh CTSL1 inh: inactive; Myeloid diff: inactive; GFP autofluor: inactive

What do the screens show for `O=C(c1cc2c(s1)-c1ccccc1OC2)N1CCCC1`?
Myeloid diff MLP: inactive; PP5 inh: inactive; NadD block: inactive; core dimer inh: inactive; PP1 counter: inactive; Fh CTSL1 inh: inactive; Myeloid diff: inactive; GFP autofluor: inactive

How did CCCCOc1ccc(S(N)(=O)=O)cc1 do in these assays?
Myeloid diff MLP: inactive; PP5 inh: inactive; NadD block: inactive; core dimer inh: inactive; PP1 counter: inactive; Fh CTSL1 inh: inactive

Results for NC(=O)NC(Cc1ccccc1)c1ccccc1 (stereo not drawn) ?
Myeloid diff MLP: active; NadD block: inactive; Myeloid diff: inactive; GFP autofluor: inactive

Screens: PubChem BioAssay, several laboratories
